Values after ≈ are worked out from the molar mass of the structure shown. Active and inactive are the calls of the source. No cut-off for these calls is given here.
Columns and labels:
[1] = Dissociation constant, pKa of the compound; assay type: physicochemical
[2] = system: Rattus norvegicus; assay: Toxicity in rat assessed as histological changes at 90 mg/kg, po qd for 4 days; assay type: organism-based; design: dose 90 mg/kg, route oral; conditions: in vivo, 96 h
Method in brief: (§1)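 Male rats dosed once daily for 4 days by oral gavage with suspensions in aqueous CMC at 30, 90 and 300 mg/kg. Adverse observations were recorded and histology examined.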

[3] = biological target: Cytochrome P450 3A4 (Homo sapiens, UniProt P08684); assay: Inhibition of CYP3A4; assay type: ADME
Chain of Cytochrome P450 3A4 (P08684 whole entry): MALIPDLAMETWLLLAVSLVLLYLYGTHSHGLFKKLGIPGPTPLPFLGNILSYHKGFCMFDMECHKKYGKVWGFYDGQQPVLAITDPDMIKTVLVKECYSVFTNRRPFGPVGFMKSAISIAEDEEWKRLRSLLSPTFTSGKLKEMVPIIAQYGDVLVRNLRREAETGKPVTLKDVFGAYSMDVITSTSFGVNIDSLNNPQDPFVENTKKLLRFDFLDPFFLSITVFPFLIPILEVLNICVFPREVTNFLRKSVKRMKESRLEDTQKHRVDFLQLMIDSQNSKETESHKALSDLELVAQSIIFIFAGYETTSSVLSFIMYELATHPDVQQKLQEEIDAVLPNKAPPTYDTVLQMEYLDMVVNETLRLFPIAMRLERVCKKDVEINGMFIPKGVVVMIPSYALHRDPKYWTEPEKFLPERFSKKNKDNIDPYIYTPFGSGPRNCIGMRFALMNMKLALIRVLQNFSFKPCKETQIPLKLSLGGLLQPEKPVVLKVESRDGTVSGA

[4] = Oral bioavailability in cynomolgus monkey at 10 mg/kg; assay type: ADME, organism-based, Macaca fascicularis; conditions: in vivo
Method in brief: (§2)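 Oral dose of 10 mg/kg given as a suspension in aqueous 0.5% CMC/0.25% Tween 80. Plasma AUC, Cmax and Tmax were taken from the oral arm. Bioavailability was derived against the intravenous arm in the same species.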

[5] = Cmax in cynomolgus monkey at 10 mg/kg, po; assay type: ADME, organism-based, Macaca fascicularis; design: dose 10 mg/kg, route oral; conditions: in vivo; method in brief: as §2
[6] = system: Rattus norvegicus; assay: Antiinflammatory activity in CD rat assessed as inhibition of LPS-stimulated TNFalpha production at 30 mg/kg, po administered 1 hr prior LPS challenge measured after 90 mins by ELISA; assay type: functional
Method in brief: (§3)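 Acute PK-PD model in rats: compound given by oral gavage at 10 or 30 mg/kg, then lipopolysaccharide injected, and plasma TNF-alpha release measured.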

[7] = Volume of distribution at steady state in cynomolgus monkey at 1 mg/kg, iv; assay type: ADME, organism-based, Macaca fascicularis; design: dose 1 mg/kg, route intravenous; conditions: in vivo, read-out: Vdss
Method in brief: (§4)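 Intravenous dose of 1 mg/kg given to monkeys in a solution of 5% DMA and 95% isotonic citrate buffer (50 mM, pH 5.0).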

[8] = Cmax in rat at 10 mg/kg, po; assay type: ADME, organism-based; design: dose 10 mg/kg, route oral; conditions: in vivo; method in brief: as §2
[9] = Cmax in dog at 10 mg/kg, po; assay type: ADME, organism-based, Canis lupus familiaris; design: dose 10 mg/kg, route oral; conditions: in vivo; method in brief: as §2
[10] = Lipophilicity, log D of the compound; assay type: physicochemical; conditions: octanol/water
[11] = Mean residence time in rat at 2 mg/kg, iv; assay type: ADME, organism-based; design: dose 2 mg/kg, route intravenous; conditions: in vivo
Method in brief: (§5)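 Rats dosed intravenously at 2 mg/kg in a solution of 5% DMA and 30% PEG 400.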

[12] = system: Rattus norvegicus; assay: Antiinflammatory activity in CD rat assessed as inhibition of LPS-stimulated TNFalpha production at 10 mg/kg, po administered 1 hr prior LPS challenge measured after 90 mins by ELISA; assay type: functional; method in brief: as §3
[13] = Volume of distribution at steady state in rat at 2 mg/kg, iv; assay type: ADME, organism-based; design: dose 2 mg/kg, route intravenous; conditions: in vivo, read-out: Vdss; method in brief: as §5
[14] = AUC in rat at 2 mg/kg, iv; assay type: ADME, organism-based; design: dose 2 mg/kg, route intravenous; conditions: plasma; method in brief: as §5
[15] = system: Canis familiaris; assay: AUC in dog at 10 mg/kg, po; assay type: ADME, organism-based, Canis lupus familiaris, Plasma; design: dose 10 mg/kg, route oral; conditions: in vivo; method in brief: as §2
[16] = Oral bioavailability in rat; assay type: ADME, organism-based; conditions: in vivo
[17] = system: Rattus norvegicus; assay: Toxicity in rat assessed as adverse effects at 90 mg/kg, po qd for 4 days; assay type: organism-based; design: dose 90 mg/kg, route oral; conditions: in vivo, 96 h; method in brief: as §1
[18] = system: Canis familiaris; assay: AUC in dog at 1 mg/kg, iv; assay type: ADME, organism-based, Canis lupus familiaris, Plasma; design: dose 1 mg/kg, route intravenous; conditions: in vivo
[19] = Mean residence time in cynomolgus monkey at 1 mg/kg, iv; assay type: ADME, organism-based, Macaca fascicularis; design: dose 1 mg/kg, route intravenous; conditions: in vivo; method in brief: as §4
[20] = Oral bioavailability in rat at 10 mg/kg; assay type: ADME, organism-based; conditions: in vivo; method in brief: as §2
[21] = Mean residence time in dog at 1 mg/kg, iv; assay type: ADME, organism-based, Canis lupus familiaris; design: dose 1 mg/kg, route intravenous; conditions: in vivo
[22] = Clearance in cynomolgus monkey at 1 mg/kg, iv; assay type: ADME, organism-based, Macaca fascicularis; design: dose 1 mg/kg, route intravenous; conditions: in vivo; method in brief: as §4
[23] = system: Mus musculus; assay: Antifibrotic activity in bleomycin-induced C57B1/6 mouse model assessed as inhibition of white blood cells in bronchoalveolar lavage at 25 to 150 mg/kg, po bid administered 2 hrs prior bleomycin induction for 13 days; assay type: functional, organism-based; conditions: Lung
Method in brief: (§6)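 Mice received oral doses prophylactically at 25, 50, 100 and 150 mg/kg before bleomycin instillation, then twice daily for 13 days. White blood cells, monocytes and lymphocytes were counted in bronchoalveolar lavage, and lung fibrosis was scored, each against a vehicle control.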

[24] = Clearance in rat at 2 mg/kg, iv; assay type: ADME, organism-based; design: dose 2 mg/kg, route intravenous; conditions: in vivo; method in brief: as §5
[25] = Tmax in rat at 10 mg/kg, po; assay type: ADME, organism-based; design: dose 10 mg/kg, route oral; conditions: in vivo; method in brief: as §2
[26] = biological target: Cytochrome P450 2D6 (Homo sapiens, UniProt P10635); assay: Inhibition of CYP2D6; assay type: ADME
Chain of Cytochrome P450 2D6 (P10635 whole entry): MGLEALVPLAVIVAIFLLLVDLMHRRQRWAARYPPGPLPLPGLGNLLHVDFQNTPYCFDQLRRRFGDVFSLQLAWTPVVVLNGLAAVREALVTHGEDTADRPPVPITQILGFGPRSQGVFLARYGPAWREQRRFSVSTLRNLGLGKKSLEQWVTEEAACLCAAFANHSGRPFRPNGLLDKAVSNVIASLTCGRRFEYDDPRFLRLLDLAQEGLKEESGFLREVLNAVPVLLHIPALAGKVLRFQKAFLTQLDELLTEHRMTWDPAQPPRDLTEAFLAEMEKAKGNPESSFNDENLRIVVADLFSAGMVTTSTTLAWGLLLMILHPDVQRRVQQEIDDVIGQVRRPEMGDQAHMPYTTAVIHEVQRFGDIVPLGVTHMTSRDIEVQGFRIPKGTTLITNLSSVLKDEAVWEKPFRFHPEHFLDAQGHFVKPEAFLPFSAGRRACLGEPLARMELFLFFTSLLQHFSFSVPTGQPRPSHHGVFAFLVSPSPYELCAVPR

[27] = AUC in cynomolgus monkey at 1 mg/kg, iv; assay type: ADME, organism-based, Macaca fascicularis; design: dose 1 mg/kg, route intravenous; conditions: plasma; method in brief: as §4
[28] = system: Mus musculus; assay: Antifibrotic activity in bleomycin-induced C57B1/6 mouse model assessed as reduction in lung fibrosis score at 25 to 150 mg/kg, po bid administered 2 hrs prior bleomycin induction for 13 days; assay type: functional; design: scale not given: the % may be the effect or the level left; conditions: dose mg/kg 25-150; method in brief: as §6
[29] = system: Mus musculus; assay: Antifibrotic activity in bleomycin-induced C57B1/6 mouse model assessed as inhibition of lymphocytes in bronchoalveolar lavage at 25 to 150 mg/kg, po bid administered 2 hrs prior bleomycin induction for 13 days; assay type: functional, organism-based; conditions: Lung; method in brief: as §6
[30] = Volume of distribution at steady state in dog at 1 mg/kg, iv; assay type: ADME, organism-based, Canis lupus familiaris; design: dose 1 mg/kg, route intravenous; conditions: in vivo, read-out: Vdss
[31] = Tmax in dog at 10 mg/kg, po; assay type: ADME, organism-based, Canis lupus familiaris; design: dose 10 mg/kg, route oral; conditions: in vivo; method in brief: as §2
[32] = system: Mus musculus; assay: Antifibrotic activity in bleomycin-induced C57B1/6 mouse model assessed as inhibition of monocytes in bronchoalveolar lavage at 25 to 150 mg/kg, po bid administered 2 hrs prior bleomycin induction for 13 days; assay type: functional, organism-based; conditions: Lung; method in brief: as §6
[33] = biological target: Mitogen-activated protein kinase 14 (Homo sapiens, UniProt Q16539); assay: Inhibition of p38alpha using myelin basic protein as substrate preincubated for 15 mins prior ATP addition measured after 60 mins by scintillation counting
Chain of Mitogen-activated protein kinase 14 (Q16539 whole entry): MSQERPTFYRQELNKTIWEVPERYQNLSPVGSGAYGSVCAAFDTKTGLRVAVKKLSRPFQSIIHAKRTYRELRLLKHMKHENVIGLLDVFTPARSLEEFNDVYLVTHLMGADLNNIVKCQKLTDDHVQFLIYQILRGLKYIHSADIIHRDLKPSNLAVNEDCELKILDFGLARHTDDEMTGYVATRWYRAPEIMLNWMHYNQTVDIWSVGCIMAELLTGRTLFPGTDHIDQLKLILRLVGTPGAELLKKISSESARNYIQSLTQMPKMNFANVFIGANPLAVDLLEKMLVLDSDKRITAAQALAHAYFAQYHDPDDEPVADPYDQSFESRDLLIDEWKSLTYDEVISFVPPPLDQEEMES

[34] = biological target: Mitogen-activated protein kinase 3 (Homo sapiens, UniProt P27361); assay: Inhibition of ERK1
Chain of Mitogen-activated protein kinase 3 (P27361 whole entry): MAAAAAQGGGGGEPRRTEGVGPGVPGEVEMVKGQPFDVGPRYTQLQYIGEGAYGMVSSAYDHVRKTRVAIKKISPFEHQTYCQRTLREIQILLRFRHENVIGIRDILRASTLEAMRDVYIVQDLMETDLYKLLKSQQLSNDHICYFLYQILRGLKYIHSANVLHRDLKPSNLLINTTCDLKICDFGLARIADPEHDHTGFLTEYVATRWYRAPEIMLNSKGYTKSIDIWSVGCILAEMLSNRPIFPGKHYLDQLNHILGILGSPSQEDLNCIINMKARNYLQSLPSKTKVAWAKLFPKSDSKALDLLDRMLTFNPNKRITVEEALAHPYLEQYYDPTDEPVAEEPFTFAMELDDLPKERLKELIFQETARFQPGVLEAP

[35] = system: Salmonella typhimurium; assay: Mutagenic activity in Salmonella Typhimurium by Ames test; assay type: toxicity, organism-based; conditions: salmonella enterica subsp. enterica serovar typhimurium
[36] = system: Mus musculus; assay: Antifibrotic activity in bleomycin-induced C57B1/6 mouse model assessed as reduction in lung fibrosis score compound po bid administered 2 hrs prior bleomycin induction for 13 days; assay type: functional, organism-based; method in brief: as §6
[37] = Solubility in simulated intestinal fluid; assay type: physicochemical
[38] = AUC in rat at 10 mg/kg, po; assay type: ADME, organism-based; design: dose 10 mg/kg, route oral; conditions: plasma; method in brief: as §2
[39] = Tmax in cynomolgus monkey at 10 mg/kg, po; assay type: ADME, organism-based, Macaca fascicularis; design: dose 10 mg/kg, route oral; conditions: in vivo; method in brief: as §2
[40] = system: Canis familiaris; assay: Oral bioavailability in dog at 10 mg/kg; assay type: ADME, organism-based, Canis lupus familiaris; conditions: in vivo; method in brief: as §2
[41] = AUC in cynomolgus monkey at 10 mg/kg, po; assay type: ADME, organism-based, Macaca fascicularis; design: dose 10 mg/kg, route oral; conditions: plasma; method in brief: as §2
[42] = Clearance in dog at 1 mg/kg, iv; assay type: ADME, organism-based, Canis lupus familiaris; design: dose 1 mg/kg, route intravenous; conditions: in vivo

## O[C@H]1CC[C@H](Nc2ncc3nc(Nc4c(F)cc(F)cc4F)n([C@H]4CCOC4)c3n2)CC1 [TANZISERTIB]
[1]
  pKa: 5.47
[2]
  Activity: Non-toxic
[3]
  inhibition (INH): Not Active
[4]
  bioavailability: 77%
[5]
  Cmax: 11 µM
[6]
  inhibition in vivo at 30 mg/kg: 77%
[7]
  Vd: 1.6 L/kg
[8]
  Cmax: 0.7 µM
[9]
  Cmax: 7.2 µM
[10]
  logD: 1.93
[11]
  MRT: 0.7 h
[12]
  inhibition in vivo at 10 mg/kg: 23%
[13]
  Vd: 1.7 L/kg
[14]
  AUC: 1.9 µM·h
[15]
  AUC: 86 µM·h
[16]
  bioavailability: 30%
[17]
  Activity: Non-toxic
[18]
  AUC: 11 µM·h
[19]
  MRT: 10 h
[20]
  bioavailability: 30%
[21]
  MRT: 7.3 h
[22]
  clearance: 0.174 L/h/kg
[23]
  inhibition: Active
[24]
  clearance: 2.34 L/h/kg
[25]
  Tmax: 1.5 h
[26]
  inhibition (INH): Not Active
[27]
  AUC: 13 µM·h
[28]
  Activity: 18%
[29]
  inhibition: Active
[30]
  Vd: 1.5 L/kg
[31]
  Tmax: 2.5 h
[32]
  inhibition: Active
[33]
  IC50: 3.4 µM
[34]
  IC50: 0.48 µM
[35]
  Activity: Non-toxic
[36]
  Activity: Dose-dependent effect
[37]
  solubility: 0.78 mg/mL (≈ 1740 µM)
[38]
  AUC: 3.1 µM·h
[39]
  Tmax: 1.3 h
[40]
  F: 27%
[41]
  AUC: 100 µM·h
[42]
  clearance: 0.204 L/h/kg

From ChEMBL document CHEMBL1949521, “Discovery of CC-930, an orally active anti-fibrotic JNK inhibitor” (Bioorg Med Chem Lett, 2012)
